Assay results reported in ChEMBL document CHEMBL1781963, “Discovery of novel hepatoselective HMG-CoA reductase inhibitors for treating hypercholesterolemia: a bench-to-bedside case study on tissue selective drug distribution” (Bioorg Med Chem Lett, 2011).
Values belong to the compound of their own block, whether it stands above or below them.

What was measured:
Homo sapiens [1] = assay: Inhibition of HMG-CoA reductase in human assessed as decrease in AUC (0 to 24 hrs) of mevalonate level in plasma at 10 mg administered qd for 14 days relative to control; format: functional
Homo sapiens [2] = assay: Inhibition of HMG-CoA reductase in human assessed as decrease in LDL-cholesterol level in plasma at 10 mg administered qd for 14 days relative to control; format: functional
[3] = Cmax in human plasma at 80 mg administered as single dose; format: ADME, organism-based; set-up: dose 80 mg
Outline: (§1)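 Phase 1 single ascending oral dose in healthy volunteers, about 5–6 subjects per dose. Total plasma drug Cmax and AUC(0-∞) were measured. Free-drug exposures were derived using plasma protein binding.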

[4] = AUC (0 to infinity) in human plasma at 1 mg administered as single dose; format: ADME, cell-free; set-up: dose 1 mg, time infinity; outline: as §1
[5] = AUC (0 to infinity) in human plasma at 5 mg administered as single dose; format: ADME, cell-free; set-up: dose 5 mg, time infinity; outline: as §1
[6] = AUC (0 to infinity) in human plasma at 80 mg administered as single dose; format: ADME, cell-free; set-up: dose 80 mg, time infinity; outline: as §1
[7] = AUC (0 to infinity) in human plasma at 160 mg administered as single dose; format: ADME, cell-free; set-up: dose 160 mg, time infinity; outline: as §1
Plasma [8] = assay: fCmax in human plasma at 20 mg administered as single dose; format: ADME, cell-free
Outline: (§2)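 Phase 1 single ascending oral dose in healthy volunteers, with N per dose group. Total plasma Cmax and AUC(0-∞) were measured. Free-drug exposures were derived from these using plasma protein binding (human plasma fu measured at 0.5 μg/mL).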

Plasma [9] = assay: fCmax in human plasma at 160 mg administered as single dose; format: ADME, cell-free; outline: as §2
Plasma [10] = assay: fAUC (0 to infinity) in human plasma at 1 mg administered as single dose; format: ADME, cell-free
Plasma [11] = assay: fAUC (0 to infinity) in human plasma at 5 mg administered as single dose; format: ADME, cell-free; outline: as §2
Plasma [12] = assay: fAUC (0 to infinity) in human plasma at 80 mg administered as single dose; format: ADME, cell-free; outline: as §2
Homo sapiens [13] = assay: Inhibition of HMG-CoA reductase in human assessed as decrease in AUC (0 to 24 hrs) of mevalonate level in plasma at 5 mg administered as single dose relative to control; format: functional
Homo sapiens [14] = assay: Inhibition of HMG-CoA reductase in human assessed as decrease in AUC (0 to 24 hrs) of mevalonate level in plasma at 20 mg administered as single dose relative to control; format: functional
Homo sapiens [15] = assay: Inhibition of HMG-CoA reductase in human assessed as decrease in AUC (0 to 24 hrs) of mevalonate level in plasma at 80 mg administered as single dose relative to control; format: functional
Homo sapiens [16] = assay: Inhibition of HMG-CoA reductase in human assessed as decrease in AUC (0 to 72 hrs) of mevalonate level in plasma at 1 mg administered as single dose relative to control; format: functional
Homo sapiens [17] = assay: Inhibition of HMG-CoA reductase in human assessed as decrease in AUC (0 to 72 hrs) of mevalonate level in plasma at 5 mg administered as single dose relative to control; format: functional
Homo sapiens [18] = assay: Inhibition of HMG-CoA reductase in human assessed as decrease in AUC (0 to 72 hrs) of mevalonate level in plasma at 20 mg administered as single dose relative to control; format: functional
Homo sapiens [19] = assay: Inhibition of HMG-CoA reductase in human assessed as decrease in AUC (0 to 72 hrs) of mevalonate level in plasma at 80 mg administered as single dose relative to control; format: functional
Liver = assay: Ratio of fAUC (0 to 24 hrs) in liver to plasma in Sprague-Dawley rat at 25 mg/kg, po; format: ADME, organism-based; set-up: dose 25 mg/kg, route oral; conditions: other tissue
Outline: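 Sprague-Dawley rats given a single oral dose (10 or 25 mg/kg). Free drug measured in liver and plasma at 0, 0.5, 1, 2, 3, 4, 7 and 24 h, n = 3/time point.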

[20] = Terminal half life in human plasma at 5 mg administered as single dose; format: ADME, cell-free; conditions: read-out: beta t1/2 (converted)
[21] = Terminal half life in human plasma at 20 mg administered as single dose; format: ADME, cell-free; conditions: read-out: beta t1/2 (converted)
[22] = Terminal half life in human plasma at 160 mg administered as single dose; format: ADME, cell-free; conditions: read-out: beta t1/2 (converted)
[23] = Cmax in human plasma at 10 mg administered as single dose; format: ADME, organism-based; set-up: dose 10 mg; outline: as §1
[24] = Cmax in human plasma at 120 mg administered as single dose; format: ADME, organism-based; set-up: dose 120 mg; outline: as §1
[25] = Cmax in human plasma at 240 mg administered as single dose; format: ADME, organism-based; set-up: dose 240 mg; outline: as §1
[26] = AUC (0 to infinity) in human plasma at 120 mg administered as single dose; format: ADME, cell-free; set-up: dose 120 mg, time infinity; outline: as §1
[27] = AUC (0 to infinity) in human plasma at 320 mg administered as single dose; format: ADME, cell-free; set-up: dose 320 mg, time infinity; outline: as §1
Plasma [28] = assay: fCmax in human plasma at 3 mg administered as single dose; format: ADME, cell-free; outline: as §2
Plasma [29] = assay: fCmax in human plasma at 120 mg administered as single dose; format: ADME, cell-free; outline: as §2
Plasma [30] = assay: fCmax in human plasma at 240 mg administered as single dose; format: ADME, cell-free; outline: as §2
Plasma [31] = assay: fAUC (0 to infinity) in human plasma at 320 mg administered as single dose; format: ADME, cell-free; outline: as §2
Homo sapiens [32] = assay: Inhibition of HMG-CoA reductase in human assessed as decrease in AUC (0 to 24 hrs) of mevalonate level in plasma at 120 mg administered as single dose relative to control; format: functional
Homo sapiens [33] = assay: Inhibition of HMG-CoA reductase in human assessed as decrease in AUC (0 to 24 hrs) of mevalonate level in plasma at 240 mg administered as single dose relative to control; format: functional
Homo sapiens [34] = assay: Inhibition of HMG-CoA reductase in human assessed as decrease in AUC (0 to 24 hrs) of mevalonate level in plasma at 320 mg administered as single dose relative to control; format: organism-based; conditions: in vivo
Homo sapiens [35] = assay: Inhibition of HMG-CoA reductase in human assessed as decrease in AUC (0 to 72 hrs) of mevalonate level in plasma at 3 mg administered as single dose relative to control; format: functional
Homo sapiens [36] = assay: Inhibition of HMG-CoA reductase in human assessed as decrease in AUC (0 to 72 hrs) of mevalonate level in plasma at 120 mg administered as single dose relative to control; format: functional
Homo sapiens [37] = assay: Inhibition of HMG-CoA reductase in human assessed as decrease in AUC (0 to 72 hrs) of mevalonate level in plasma at 320 mg administered as single dose relative to control; format: functional
Hepatocyte = assay: Inhibition of cholesterol synthesis in rat hepatocytes assessed as reduction of [14C]-cholesterol level using [14C]-acetic acid preincubated for 4 hrs before addition of [14C]-acetic acid by liquid scintillation counting; format: functional, cell-based
Outline: (§3)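 Cholesterol synthesis inhibition measured in rat hepatocytes and rat myocyte cell line, giving IC50 for each. Mean ± SEM of n ≥ 2 independent determinations.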

L6 = assay: Inhibition of cholesterol synthesis in rat L6 cells assessed as reduction of [14C]-cholesterol level using [14C]-acetic acid preincubated for 3 hrs before addition of [14C]-acetic acid by scintillation counting; format: functional, cell-based; outline: as §3
[38] = Terminal half life in human plasma at 120 mg administered as single dose; format: ADME, cell-free; conditions: read-out: beta t1/2 (converted)

SMILES: CC(C)c1nc(N(C)S(C)(=O)=O)nc(-c2ccc(F)cc2)c1/C=C/[C@@H](O)C[C@@H](O)CC(=O)O [ROSUVASTATIN]
inhibition (INH) (Homo sapiens [1]): 29.9% | inhibition (INH) (Homo sapiens [2]): 41.3%

Cmax [3]: 4480 ng/mL | AUC(0-inf) [4]: 78.5 ng·h/mL | AUC(0-inf) [5]: 434 ng·h/mL | AUC(0-inf) [6]: 11800 ng·h/mL | AUC(0-inf) [7]: 25000 ng·h/mL | fCmax (Plasma [8]): 37.7 ng/mL | fCmax (Plasma [9]): 347 ng/mL | fAUC (Plasma [10]): 4 ng·h/mL | fAUC (Plasma [11]): 22.1 ng·h/mL | fAUC (Plasma [12]): 602 ng·h/mL | Ratio (Liver): 128 | half-life [20]: 4.54 h | half-life [21]: 5.27 h | half-life [22]: 8.87 h
SMILES: Cc1ccc(CNC(=O)c2nn(-c3ccc(F)cc3)c(CC[C@@H](O)C[C@@H](O)CC(=O)O)c2C(C)C)cc1
inhibition (INH) (Homo sapiens [13]): -13% | inhibition (INH) (Homo sapiens [14]): -34% | inhibition (INH) (Homo sapiens [15]): -65% | inhibition (INH) (Homo sapiens [16]): -8% | inhibition (INH) (Homo sapiens [17]): 3% | inhibition (INH) (Homo sapiens [18]): -17% | inhibition (INH) (Homo sapiens [19]): -29%

Cmax [23]: 0.355 ng/mL | Cmax [24]: 3.31 ng/mL | Cmax [25]: 9.27 ng/mL | AUC(0-inf) [26]: 12.5 ng·h/mL | AUC(0-inf) [27]: 36 ng·h/mL | fCmax (Plasma [28]): 0.016 ng/mL | fCmax (Plasma [29]): 0.96 ng/mL | fCmax (Plasma [30]): 2.69 ng/mL | fAUC (Plasma [31]): 10.4 ng·h/mL | inhibition (INH) (Homo sapiens [34]): -61% | half-life [38]: 3.07 h
SMILES: O=C([O-])C[C@H](O)C[C@H](O)CCn1c(-c2ccc(F)cc2)nc(C(=O)NCc2cccc(F)c2)c1C1CC1.[Na+]
inhibition (INH) (Homo sapiens [32]): -46% | inhibition (INH) (Homo sapiens [33]): -56% | inhibition (INH) (Homo sapiens [35]): -10% | inhibition (INH) (Homo sapiens [36]): -17% | inhibition (INH) (Homo sapiens [37]): -28% | IC50 (Hepatocyte): 0.1 nM | IC50 (L6): 444 nM
